Laboratory results taken from PubChem BioAssay AID822 (SRMLSC, 2007).
The source made the active and inactive calls.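 Rule for the calls: active = half-maximal effective dose for blocking growth of human endothelial cells at most 100 µM; inactive = the rest.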

Assay: HUVEC proliferation inhibition, dose response, cell-based, ATP luminescence (AID 822);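 note: cells exposed to compound for 72 h before the ATP read; 100% = median luminescence of untreated cell-only control wells on each plate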
Conditions: HUVEC proliferation, viability ATP luminescence; at 20 µM (top of the series)
In short: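 Test system: HUVEC; Input: 1250 HUVEC cells seeded per well; Doses: 0.039–20 µM, 0.2% DMSO; Evaluation: % viability versus median cell-only wells, EC50 from 4-parameter fit; Medium: EBM plus 2% FBS; Incubation: compound treatment 72 h, 37 °C; Signal: luminescent ATP measurement with CellTiter-Glo reagent; Plate: collagen-coated multiwell plates.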

SMILES	viability
O=C(CN1CCN(S(=O)(=O)c2ccc(F)cc2)CC1)Nc1ccc2c(c1)OCO2	116% (inactive)
CNC(=O)Cn1c(=O)n(C)c2ccccc21	91.8% (inactive)
CCn1c(Cc2ccc(OC)cc2)nnc1SCC(=O)Nc1cccc(C(=O)OC)c1	81.8% (inactive)
CCOc1ccc(NC(=S)Nc2ccc(C)c([N+](=O)[O-])c2)cc1	88.7% (inactive)
COc1ccc(OC)c(S(=O)(=O)N(C)CC(=O)N2CCN(c3ccc(F)cc3)CC2)c1	100% (inactive)
Cn1nnc(NC(=O)CSc2ccc(Cl)cc2)n1	103% (inactive)
Cn1c(SCC(=O)Nc2ccc(N3CCOCC3)cc2)nnc1-c1ccccc1	103% (inactive)
CC(C)(C)n1cnc2cc(NS(=O)(=O)c3ccccc3)ccc21	105% (inactive)
COc1cc2c(C(=O)NCc3ccc4c(c3)OCO4)cn(CC(C)C)c(=O)c2cc1OC	82.3% (inactive)
Cc1sc2nc(SCC(=O)NCc3ccco3)n(CCc3ccccc3)c(=O)c2c1C	91.5% (inactive)
COc1ccc(CCC(=O)N2CCN(C3CCCCC3)CC2)cc1	99.8% (inactive)
CC1=CC(C)(C)Nc2ccc(OC(=O)CN3C(=O)C4CCCCC4C3=O)cc21 (centres undefined)	91% (inactive)
CSc1nncc(=O)[nH]1	96.7% (inactive)
C/C(=N\O)C(=O)C(CN1CCCCC1)CN1CCCCC1	81% (inactive)
CN1C(=O)C(O)(CC(=O)c2cccc(-n3cccc3)c2)c2ccccc21 (centres undefined)	84.7% (inactive)
O=C1CC(Sc2nnc(-c3ccccc3O)o2)C(=O)N1c1ccccc1 (centres undefined)	93% (inactive)
CC(C)(C)c1ccc(-c2nnc(SCC(=O)O)n2N)cc1	106% (inactive)
Clc1ccc(Cn2cc(/C=N/n3cnnc3)c3ccccc32)c(Cl)c1	87.3% (inactive)
CC1(C)CC(=O)c2cc(C(=O)NCc3ccco3)c(=O)n(-c3ccc(Cl)cc3)c2C1	97.2% (inactive)
O=C(Nc1cccnc1)c1ccc(Oc2ccccc2)cc1	108% (inactive)
COc1ccc(-c2noc(-c3ccc(Br)o3)n2)cc1OC	99.7% (inactive)
CCOc1cc(N2CCOCC2)c(OCC)cc1NC(=O)COc1ncnc2ccc(Br)cc12	91.2% (inactive)
CSc1nnc2n(-c3ccc(C)cc3)c(=O)c3c4c(sc3n12)COC(C(C)C)C4 (centres undefined)	81.8% (inactive)
O=S1(=O)c2ccccc2N=NN1Cc1cc(Cl)cc(Cl)c1	84.9% (inactive)
